Converted amounts (≈) assume the structure as drawn. The source made the active and inactive calls. The rule behind the calls is not given here.
Columns and labels:
[1] = tested on: Staphylococcus aureus; assay: Antimicrobial activity against Staphylococcus aureus RN6390B assessed as growth inhibition after 18 hrs by spectrophotometry; assay type: functional
[2] = Inhibition of AIP-1-induced AgrC-I activation in Staphylococcus aureus RN6390B after 55 mins by beta-lactamase reporter assay
Method in brief: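 agrP3::blaZ reporter strain RN6390B (pRN6683) grown overnight at 37 °C in CYGP with 5 μg/mL chloramphenicol, diluted 1/100, grown with shaking to OD600 ≈ 0.4. Incubated with AIP-1 (0.01 nM to 10 μM) plus compounds (0–100 μM) for 55 min at 37 °C; quenched with sodium azide; β-lactamase read with nitrocefin. Triplicate, ≥2 independent occasions; IC50 fitted.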

[3] = tested on: Staphylococcus aureus; assay: Antimicrobial activity against Staphylococcus aureus RN6390B assessed as growth inhibition up to 100 uM after 18 hrs by spectrophotometry; assay type: functional, organism-based
Method in brief: (§1)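 Staphylococci were grown at 37 °C with shaking in LB, Mueller–Hinton or CYGP broth, with or without test compound. Growth curves were followed as OD600 over 18 h.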

[4] = tested on: Staphylococcus aureus; assay: Inhibition of AIP-1-induced AgrC-I activation in Staphylococcus aureus RN6390B up to 100 uM after 55 mins by beta-lactamase reporter assay
Method in brief: (§2)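 The reporter strain was S. aureus RN6390B (pRN6683) carrying agrP3::blaZ. It was grown overnight at 37 °C in CYGP with 5 μg/mL chloramphenicol, diluted 1/100, and grown to OD600 ≈ 0.4. Cells were exposed to AIP-1 (0.01 nM–10 μM) plus compound (0–100 μM) for 55 min at 37 °C, quenched with sodium azide, and read as β-lactamase activity by nitrocefin. Triplicates were run on ≥2 occasions, with IC50 fitted.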

[5] = Iron-chelating activity at 50 uM by Chrome Azurol S […] assay; assay type: physicochemical
Method in brief: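 Chrome azurol S (CAS) assay with compounds at 50 μM. Desferrioxamine (10 μM) served as positive control and MeCN as solvent control.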

[6] = tested on: Staphylococcus aureus; assay: Noncompetitive inhibition of AgrC-I in AIP-1-induced Staphylococcus aureus RN6390B at 25 to 100 uM after 55 mins by kinetic study; method in brief: as §2
[7] = tested on: Staphylococcus aureus; assay: Noncompetitive inhibition of AgrC-I in AIP-1-induced Staphylococcus aureus RN6390B assessed as reduction in maximum level of activation at 25 to 100 uM after 55 mins by kinetic study relative to control; method in brief: as §2
[8] = tested on: Staphylococcus aureus; assay: Inhibition of Staphylococcus aureus adherence to human nasal squamous epithelial cells at 10 uM after 1 hr; assay type: functional, organism-based; settings: Epithelial cell
Method in brief: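 Desquamated human nasal squamous epithelial cells, untreated or compound-treated, were incubated with S. aureus. Bound bacteria were counted per 100 nasal cells, as the mean of three experiments run in duplicate.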

[9] = tested on: Staphylococcus aureus; assay: Antimicrobial activity against Staphylococcus aureus Newman in NMRI mouse septic arthritis model; assay type: functional, organism-based
Method in brief: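 Mice were given test agent at 10 mg/kg body weight or PBS (control) and then challenged with S. aureus. Arthritis frequency and arthritic index were scored over a 10 day period.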

[10] = tested on: Staphylococcus aureus; assay: Antimicrobial activity against Staphylococcus aureus USA300 assessed as growth inhibition at 100 uM after 18 hrs by spectrophotometry; assay type: functional, organism-based; method in brief: as §1
[11] = tested on: Staphylococcus aureus; assay: Noncompetitive inhibition of AgrC-I in AIP-1-induced Staphylococcus aureus RN6390B at 5 to 25 uM after 55 mins by kinetic study; method in brief: as §2

CCCCCCCCC/C(O)=C1/C(=O)N[C@@H](C)C1=O
MIC [1]: 100 µM (≈ 26.7 µg/mL)
IC50 [2]: 20 µM

CCCCCCCCCC(=O)CC(=O)C1=C(O)COC1=O
growth inhibition (GI) [3]: inactive
inhibition [4]: inactive

CCCCCCCCCC(=O)CC(N)=O
growth inhibition (GI) [3]: inactive
inhibition [4]: inactive

O=C(Cc1ccc([N+](=O)[O-])cc1)C1=C(O)COC1=O
growth inhibition (GI) [3]: inactive
inhibition [4]: inactive

CCCCCCCCCC(=O)CC(=O)N[C@@H]1CCOC1=O
MIC [1]: 100 µM (≈ 29.7 µg/mL)
IC50 [2]: 37 µM

O=C(CCCC1CCCCC1)CC(=O)N[C@H]1CCOC1=O
growth inhibition (GI) [3]: inactive
inhibition [4]: inactive

O=C(Cc1ccc(Br)cc1)C1=C(O)COC1=O
growth inhibition (GI) [3]: inactive
inhibition [4]: inactive

CCCCCCCCCCCC(=O)N[C@H]1CCOC1=O
growth inhibition (GI) [3]: inactive
inhibition [4]: inactive

CCCCCCCCCC/C(O)=C1/C(=O)N[C@@H](CCO)C1=O
MIC [1]: 50 µM (≈ 15.6 µg/mL)
IC50 [2]: 10 µM

CCC/C(O)=C1/C(=O)N[C@@H](CCO)C1=O
growth inhibition (GI) [3]: inactive
inhibition [4]: inactive

CCCCCCCCOC(=O)CC(=O)N[C@H]1CCOC1=O
growth inhibition (GI) [3]: inactive
inhibition [4]: inactive

CCCCCCCCC/C(O)=C1/C(=O)N[C@H](CCO)C1=O
IC50 [2]: 28 µM
growth inhibition (GI) [3]: inactive

CCCCCCCCCC(=O)CC(=O)N[C@@H](CCO)C(=O)O
growth inhibition (GI) [3]: inactive
inhibition [4]: inactive

O=C1N[C@@H](CCO)C(=O)/C1=C(/O)Cc1ccc([N+](=O)[O-])cc1
growth inhibition (GI) [3]: inactive
inhibition [4]: inactive

CCCCC/C=C/CCC(=O)CC(=O)N[C@H]1CCOC1=O
growth inhibition (GI) [3]: inactive
inhibition [4]: inactive

CCCCCCCCNC(=O)CC(=O)N[C@H]1CCOC1=O
growth inhibition (GI) [3]: inactive
inhibition [4]: inactive

CCCCCCCCCC(O)CC(=O)N[C@H]1CCOC1=O (stereo not given in full)
growth inhibition (GI) [3]: inactive
inhibition [4]: inactive

O=C(CCCc1ccccc1)CC(=O)N[C@H]1CCOC1=O
growth inhibition (GI) [3]: inactive
inhibition [4]: inactive

CC(C)CCCCCCC(=O)C1=C(O)COC1=O
growth inhibition (GI) [3]: inactive
inhibition [4]: inactive

CCCCCCCCCC(=O)CC(=O)O[C@H]1CCOC1=O
growth inhibition (GI) [3]: inactive
inhibition [4]: inactive

CCCCCCCCCC(=O)CC(=O)N[C@H]1CC(=O)NC1=O
growth inhibition (GI) [3]: inactive
inhibition [4]: inactive

O=C1N[C@@H](CCO)C(=O)/C1=C(/O)CCCC1CCCCC1
growth inhibition (GI) [3]: inactive
inhibition [4]: inactive

CCCCCCCCCCC/C(O)=C1/C(=O)N[C@@H](CCO)C1=O
MIC [1]: 25 µM (≈ 8.14 µg/mL)
IC50 [2]: 13 µM

CCCCCCCCCC(=O)CC(=O)N[C@H]1CCNC1=O
growth inhibition (GI) [3]: inactive
inhibition [4]: inactive

CCCCCCCCN(C)C(=O)CC(=O)N[C@H]1CCOC1=O
growth inhibition (GI) [3]: inactive
inhibition [4]: inactive

CCCCCCCCCC(=O)C1=C(O)COC1=O
MIC [1]: 50 µM (≈ 12.7 µg/mL)
IC50 [2]: 21 µM
Activity [5]: Not Active

CCCCCCCCCCCCCCCC(=O)C1=C(O)COC1=O
IC50 [2]: 13 µM
growth inhibition (GI) [3]: inactive

CCCCCCCCCC(=O)CC(=O)N[C@H]1CCOC1=O
inhibition [6]: Active
IC50 [2]: 22 µM

O=C(COc1ccc(Br)cc1)C1=C(O)COC1=O
growth inhibition (GI) [3]: inactive
inhibition [4]: inactive

CCCCC/C=C/CCC(=O)C1=C(O)COC1=O
MIC [1]: 50 µM (≈ 12.6 µg/mL)
IC50 [2]: 22 µM

CCCC(=O)CC(=O)C1=C(O)COC1=O
growth inhibition (GI) [3]: inactive
inhibition [4]: inactive

CCCCCCCCC/C(O)=C1\C(=O)CNC1=O
MIC [1]: 100 µM (≈ 25.3 µg/mL)
IC50 [2]: 30 µM

CCCCCCCCC/C(O)=C1/C(=O)N[C@@H](CCO)C1=O
fold change (FC) [7]: 10
inhibition [8]: Active
Activity [9]: inactive
MIC [1]: 100 µM (≈ 29.7 µg/mL)
IC50 [2]: 42 µM
Activity [5]: Active

CCCCCC(=O)C1=C(O)COC1=O
growth inhibition (GI) [3]: inactive
Activity [5]: Not Active

CCCCCCCCCC(=O)CC(=O)N[C@H]1CCSC1=O
growth inhibition (GI) [3]: inactive
inhibition [4]: inactive

CCCCCCC/C(O)=C1/C(=O)N[C@@H](CCO)C1=O
growth inhibition (GI) [10]: inactive
IC50 [2]: 42 µM
growth inhibition (GI) [3]: inactive

CCCCCCCCCCCCC/C(O)=C1/C(=O)N[C@@H](CCO)C1=O
MIC [1]: 12.5 µM (≈ 4.42 µg/mL)
IC50 [2]: 14 µM

CCCCCCCCCC(=O)CC(=O)N[C@H]1CCC(=O)NC1=O
growth inhibition (GI) [3]: inactive
inhibition [4]: inactive

CCCCCCCCCCCC(=O)C1=C(O)COC1=O
inhibition [11]: Active
MIC [1]: 25 µM (≈ 7.06 µg/mL)
IC50 [2]: 6 µM
Activity [5]: Not Active

CCCCCC/C=C\CCCC(=O)C1=C(O)COC1=O
IC50 [2]: 88 µM
growth inhibition (GI) [3]: inactive

CCCCCCCCCC(=O)CC(=O)Nc1nccs1
growth inhibition (GI) [3]: inactive
inhibition [4]: inactive

Reference: ChEMBL document CHEMBL3232797, “Targeting Staphylococcus aureus quorum sensing with nonpeptidic small molecule inhibitors” (J Med Chem, 2014)
